Measurements taken from article PMC4339462 (Bioorganic & medicinal chemistry, 2015).
Counter-ions that a name gives are not always drawn.

How the values were obtained:
MPG [1] = target: T1, MPG (Homo sapiens, UniProt P29372); assay: Gel-based MPG activity assay in whole cell extracts; assay type: biochemical; conditions: 0–300 µM compound
APE1 = conditions: high throughput screening; ref Pubchem Bioassay AID 485314 and 2517; cited from earlier work
[2] = system: undamaged (control) oligonucleotide; assay: SPR binding of compounds to immobilized undamaged; conditions: 15 µM compound
Procedure, shortened: (§1)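 Biacore T100 SPR. Biotinylated 50-mer oligonucleotide, undamaged or εA-containing, immobilised on a streptavidin-coated C1 chip. Test compound injected at 15 µM in 10 mM HEPES-KOH pH 7.6, 90 mM KCl, 0.05% surfactant P20, at 7°C. Binding read as background-subtracted RU over 60 s injections.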

DNA polymerase β = conditions: high throughput screening; ref Pubchem Bioassay AID 485314 and 2517; cited from earlier work
MPG [3] = target: T1, MPG; assay: SPR inhibition of hMPG binding to εA-containing substrate DNA; conditions: 40 µM morin hydrate
Procedure, shortened: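 SPR with biotinylated εA-containing 50-mer oligonucleotide immobilised on a streptavidin C1 chip. Injections of 30 nM purified human MPG pre-mixed with test compound (0, 5, 10, 20, 40 µM), 60 s each. Binding taken as background-subtracted RU. Percent inhibition calculated as the decrease in RU versus DMSO.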

[4] = system: apurinic/apyrimidinic endonuclease 1 (APE1); assay: Gel-based APE1 activity assay; assay type: biochemical; conditions: 0, 20 and 40 µM
Procedure, shortened: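 Purified recombinant APE1 pre-incubated with test compound for 10 min at room temperature. Then reacted with a ³²P-labelled duplex oligonucleotide carrying a THF abasic-site analogue for 10 min at 37°C. Products resolved on denaturing 20% polyacrylamide/7 M urea gels at 60°C; band intensities quantified from X-ray film.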

[5] = system: εA-containing oligonucleotide; assay: SPR binding of compounds to immobilized εA-containing oligonucleotide; conditions: 15 µM compound
Procedure, shortened: as §1

repair of εA = assay: Plasmid-based in-cell repair assay, εA-containing M13mp18 plasmid; parameters: species or system human
Procedure, shortened: (§2)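 Lesion (εA or 8-oxo-dG) was placed at the EcoRI site of M13mp18. A phosphorylated lesion primer was annealed to ssDNA, extended with T7 polymerase, ligated with T4 ligase, supercoiled and purified. A549 and HeLa cells (DMEM, 10% FBS, 1% antibiotic) were transfected with 0, 200 or 300 µM test compound. Recovered plasmids were cut with EcoRI (lesion site) and SacI (internal control), and repair was scored by plaque formation.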

[6] = system: 8-oxoguanine DNA glycosylase (OGG1); assay: Gel-based OGG1 activity assay; assay type: biochemical; conditions: 0, 20 and 40 µM; not dose-dependent
Procedure, shortened: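 Purified recombinant OGG1 pre-incubated with test compound for 10 min at room temperature. Then reacted with a ³²P-labelled 8-oxo-dG-containing duplex oligonucleotide for 10 min at 37°C. Products resolved on denaturing 20% polyacrylamide/7 M urea gels at 60°C; band intensities quantified from X-ray film.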

repair of 8-oxo-dG = assay: Plasmid-based in-cell repair assay, 8-oxo-dG-containing M13mp18 plasmid; parameters: species or system human
Procedure, shortened: as §2

A549 cells = assay: MTT assay; assay type: cell-based, human; conditions: A549, concentrations used in the repair assay, 72 h
HeLa cells = assay: MTT assay; assay type: cell-based, human; conditions: concentrations used in the repair assay, 72 h

T1 sequence (P29372 18-298): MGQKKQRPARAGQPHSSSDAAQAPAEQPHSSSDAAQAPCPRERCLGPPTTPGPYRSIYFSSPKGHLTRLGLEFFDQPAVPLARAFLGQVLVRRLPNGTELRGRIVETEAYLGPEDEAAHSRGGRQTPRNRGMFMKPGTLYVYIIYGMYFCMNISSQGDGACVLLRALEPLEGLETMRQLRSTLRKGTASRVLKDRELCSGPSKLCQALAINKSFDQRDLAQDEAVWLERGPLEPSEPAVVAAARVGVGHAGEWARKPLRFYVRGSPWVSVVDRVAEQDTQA

## O.O=c1c(O)c(-c2ccc(O)cc2O)oc2cc(O)cc(O)c12 [morin hydrate]
MPG [1]; A549 extract
  MPG activity in whole cell extract: inhibited
MPG [1]; HeLa extract
  MPG activity in whole cell extract: inhibited
APE1
  inhibition of APE1: inhibit
[2]
  affinity for unmodified (control) DNA: no detectable affinity
DNA polymerase β
  inhibition of DNA polymerase β: inhibit
MPG [3]
  inhibition of MPG DNA binding: Complete inhibition
[4]
  effect on the activity of APE1: no effect
[5]
  affinity for εA-containing DNA: no detectable affinity
Repair of εA; 300 µM morin hydrate, A549 and HeLa cells
  reduction in repair: 50–60%
Repair of εA; A549 cells, 0, 200, 300 µM
  repair of εA in live cells: inhibited
Repair of εA; HeLa cells, 0, 200, 300 µM
  repair of εA in live cells: inhibited
Repair of εA; Homo sapiens, read-out: IC50 of MPG inhibition in live cells and in extracts
  IC50: 100 to 300 µM
[6]
  effect on OGG1 activity: some promiscuous inhibition
Repair of 8-oxo-dG; A549 cells, 0, 200, 300 µM
  repair of 8-oxo-dG in live cells: unaffected
Repair of 8-oxo-dG; HeLa cells, 0, 200, 300 µM
  repair of 8-oxo-dG in live cells: unaffected
A549 cells
  toxicity (cell survival): not toxic
HeLa cells
  toxicity (cell survival): not toxic

## Cc1cc2c(C(C)C)c(O)c(O)c(C=O)c2c(O)c1-c1c(C)cc2c(C(C)C)c(O)c(O)c(C=O)c2c1O [gossypol]
[2]
  affinity for unmodified (control) DNA: demonstrated affinity for DNA
[5]
  affinity for εA-containing DNA: demonstrated affinity for DNA

## O=c1c(O)c(-c2ccc(O)c(O)c2)oc2cc(O)cc(O)c12 [Quercetin]
MPG [1]; HeLa extract
  MPG activity in whole cell extract: did not have an effect

## O=C1c2c(O)ccc(O)c2C(=O)c2c(NCCNCCO)ccc(NCCNCCO)c21 [mitoxantrone dihydrochloride]
[2]
  affinity for unmodified (control) DNA: demonstrated affinity for DNA
[5]
  affinity for εA-containing DNA: demonstrated affinity for DNA
